Measurements as given in ChEMBL document CHEMBL1154440, “Design and synthesis of 2-(2,6-dibromophenyl)-3-heteroaryl-1,3-thiazolidin-4-ones as anti-HIV agents” (Eur J Med Chem, 2008).
pEC50: −log10 of the molar value. The source made the active and inactive calls. The rule behind the calls is not given here.

Experiments:
[1] = test system: Human immunodeficiency virus 1; experiment: Antiviral activity against HIV1 3B replication in human MT4 cells assessed as inhibition of virus-induced cytopathic effect after 5 days by tetrazolium-based colorimetric assay; type: functional, organism-based; conditions: Human immunodeficiency virus 1, 3B, MT4, 120 h
[2] = Cytotoxicity against human MT4 cells by MTT assay; type: cell-based
How it was run: (§1)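 CC50 was measured in parallel with the antiviral assays. It is the compound concentration that reduced by 50% the number of viable cells in mock-infected MT-4 or CEM cultures.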

[3] = Selectivity index, ratio of CC50 for human MT4 cells to EC50 for HIV1 3B; type: toxicity, cell-based; conditions: read-out: Ratio CC50/EC50
How it was run: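 Selectivity index is CC50/EC50. CC50 comes from the viable-cell count in mock-infected MT-4 cells.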

[4] = target: Human immunodeficiency virus type 1 reverse transcriptase (Human immunodeficiency virus 1) (UniProt Q72547); experiment: Inhibition of HIV1 reverse transcriptase at 100 ug/ml after 1 hr by microtiter plate ELISA
How it was run: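 Nonradioactive kit ELISA. HIV-1 RT, template/primer and biotin- and DIG-labelled dNTPs were incubated in lysis buffer with or without inhibitor for 1 h at 37 °C. Product was captured on streptavidin and detected with anti-DIG-peroxidase and ABTS substrate. Absorbance at 405 nm is proportional to RT activity.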

[5] = Cytotoxicity against human CEM cells by MTT assay; type: cell-based; conditions: CEM cells (CCRF-CEM); how it was run: as §1
[6] = Selectivity index, ratio of CC50 for human CEM cells to EC50 for HIV1 3B; type: toxicity, cell-based, CCRF-CEM; conditions: read-out: Ratio CC50/EC50
[7] = test system: Human immunodeficiency virus 2; experiment: Antiviral activity against HIV2 ROD replication in human MT4 cells assessed as inhibition of virus-induced cytopathic effect at subtoxic concentration after 5 days by tetrazolium-based colorimetric assay; type: functional, organism-based
[8] = test system: Human immunodeficiency virus 1; experiment: Antiviral activity against HIV1 3B replication in human CEM cells assessed as inhibition of virus-induced syncytium formation after 4 days; conditions: Human immunodeficiency virus 1, 3B, CCRF-CEM, 96 h
[9] = test system: Human immunodeficiency virus 2; experiment: Antiviral activity against HIV2 ROD replication in human CEM cells assessed as inhibition of virus-induced syncytium formation at subtoxic concentration after 4 days; conditions: CCRF-CEM

Row | Structure (SMILES) | pEC50 [1] | CC50 [2] [µM] | selectivity ratio [3] | inhibition [4] [%] | CC50 [5] [µM] | selectivity ratio [6] | Activity [7] | pEC50 [8] | Activity [9]
1 | O=C1CSC(c2c(Br)cccc2Br)N1c1ccccn1 (centres undefined) | 6.66 | 13.1 | 60 | 85.2 | 17.1 | 66 | inactive | 6.57 | inactive
2 | Cc1nc(N2C(=O)CSC2c2c(Br)cccc2Br)nc(C)c1C (centres undefined) | 7.22 | 227 | 3720 | 100 | > 273 | > 5020 | inactive | 7.22 | inactive
3 | O=C1CSC(c2c(Br)cccc2Br)N1Cc1ccco1 (centres undefined) | 6.68 | 36.4 | 171 | 99 | 36.6 | 200 | inactive | 6.74 | inactive
4 | Clc1cccc(Cl)c1C1SCc2nc3ccccc3n21 (centres undefined) |  |  | 16 |  |  |  | inactive |  | inactive
5 | O=C1CSC(c2c(Br)cccc2Br)N1Cc1ccccn1 (centres undefined) | 6.08 | 174 | 209 | 97.6 | 117 | 283 | inactive | 6.20 | inactive
6 | Cc1nc(N2C(=O)CSC2c2c(Br)cccc2Br)ccc1Br (centres undefined) | 5.99 | 98 | 96 | 61.4 | 98 | 53 | inactive | 5.74 | inactive
7 | O=C1CSC(c2c(Br)cccc2Br)N1c1nccs1 (centres undefined) | 6.30 | 109 | 218 | 69.5 | 109 | 194 | inactive | 6.25 | inactive
8 | Fc1cccc(F)c1C1SCc2nc3ccccc3n21 (centres undefined) [THIAZOLOBENZIMIDAZOLE] |  |  | 54.5 |  |  | 45 | inactive |  | inactive
9 | O=C1CSC(c2c(Br)cccc2Br)N1Cc1cccs1 (centres undefined) | 6.24 | 34.6 | 59 | 84.3 | 35.6 | 59 | inactive | 6.22 | inactive
10 | Cc1cc(C)nc(N2C(=O)CSC2c2c(Br)cccc2Br)n1 (centres undefined) |  |  |  | 100 |  |  |  |  | 
11 | O=C1CSC(c2c(Br)cccc2Br)N1c1cccc(C(F)(F)F)n1 (centres undefined) | 5.34 | 30 | 7 | 23.9 | 29.8 | 8 | inactive | 5.40 | inactive
12 | Cc1ccnc2c1NC(=O)c1cccnc1N2C1CC1 [NEVIRAPINE] | 7.30 | > 50 | > 1000 |  | > 4 | > 370 | inactive | 8.00 | inactive
13 | Cc1ccnc(N2C(=O)CSC2c2c(Br)cccc2Br)n1 (centres undefined) | 7.40 | 33.9 | 757 | 100 | 36.3 | 930 | inactive | 7.40 | inactive
14 | Cc1cc(-c2ccccc2)nc(N2C(=O)CSC2c2c(Br)cccc2Br)n1 (centres undefined) | < 5.06 | 184 | < 21 | 17.8 |  |  | inactive |  | inactive
15 | Cc1cccc(N2C(=O)CSC2c2c(Br)cccc2Br)n1 (centres undefined) | 7.05 | 233 | 2660 | 79.5 | 233 | 2950 | inactive | 7.10 | inactive
16 | Cc1cc(N2C(=O)CSC2c2c(Br)cccc2Br)nc(C)n1 (centres undefined) | 5.28 | 33.4 | 6 | 66.4 | 33.5 | 7 | inactive | 5.33 | inactive
17 | O=C1CSC(c2c(Br)cccc2Br)N1c1ncccn1 (centres undefined) | 6.62 | 172 | 687 | 100 | 179 | 769 | inactive | 6.64 | inactive
18 | Cc1cc(C(F)(F)F)nc(N2C(=O)CSC2c2c(Br)cccc2Br)n1 (centres undefined) | 6.49 | 32.6 | 99 | 85.4 | 59.3 | 161 | inactive | 6.44 | inactive
